From ChEMBL document CHEMBL1128590, “erbB-2 oncogene inhibition by geldanamycin derivatives: synthesis, mechanism of action, and structure-activity relationships” (J Med Chem, 1995)

Assays:
Mus musculus [1] = experiment: In vivo inhibition of p185 phosphotyrosine in nu/nu nude mice bearing Fisher rat embryo cells transfected with human erbB-2 at 200 mg/kg; type: functional
In short: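 Nude CD-1 (nu/nu) mice bearing subcutaneous FRE/erbB-2 tumours were dosed ip at 200 mg/kg at days 12-14 (~1 cm tumours). Tumours were removed 3 h later and extracted for p185 phosphotyrosine. The value is percent inhibition.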

SK-BR-3 = experiment: In vitro inhibition of p185 erbB-2 oncoprotein in human breast cancer SK-BR-3 cells; type: functional, cell-based
In short: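 Cellular assay with read-out as depletion of p185 erbB-2 protein after drug treatment of the cells. This depletion tracks inhibition of p185 autophosphorylation.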

Mus musculus [2] = experiment: In vivo inhibition of p185 phosphotyrosine in nu/nu nude mice bearing Fisher rat embryo cells transfected with human erbB-2 at 400 mg/kg; type: functional
In short: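 FRE/erbB-2 cells were implanted subcutaneously in CD-1 (nu/nu) mice. At days 12-14 (~1 cm) the mice received 400 mg/kg ip. After 3 h, tumours were excised and extracted to isolate p185 phosphotyrosine. The value is percent inhibition.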

IC50 (SK-BR-3) [nM]	Compound	inhibition in vivo at 200 mg/kg (Mus musculus [1]) [%]	inhibition in vivo at 400 mg/kg (Mus musculus [2]) [%]
140	CO[C@H]1/C=C\C=C(/C)C(=O)NC2=CC(=O)C(N)=C(C[C@@H](C)C[C@H](OC)[C@@H](F)[C@@H](C)/C=C(\C)[C@@H]1OC(N)=O)C2=O	46	
	CO[C@H]1/C=C\C=C(/C)C(=O)NC2=CC(=O)C(N)=C(C[C@@H](C)C[C@H](OC)[C@H](O)[C@@H](C)/C=C(\C)[C@@H]1OC(N)=O)C2=O		59
70	CO[C@H]1/C=C\C=C(/C)C(=O)NC2=CC(=O)C(N3CCC3)=C(C[C@@H](C)C[C@H](OC)[C@H](OC(C)=O)[C@@H](C)/C=C(\C)[C@@H]1OC(N)=O)C2=O	78	
	CO[C@H]1C[C@H](C)CC2=C(N3CCC3)C(=O)C=C(NC(=O)/C(C)=C/CC[C@H](OC)[C@@H](OC(N)=O)/C(C)=C/[C@H](C)[C@H]1O)C2=O		44
